These results are taken from ChEMBL document CHEMBL3758117, “Discovery of indeno[1,2-b]quinoxaline derivatives as potential anticancer agents” (Eur J Med Chem, 2016).

One assay has as its system Escherichia coli. Kind of assay: Binding affinity to Escherichia coli negative supercoiled pBR322 DNA at 10 uM after 12 hrs by ethidium bromide staining based agarose gel electrophoresis. In short, it runs like this:
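Negatively supercoiled pBR322 (400 ng) in TE buffer pH 8.0 was incubated with compound at 10 μM for 12 h at room temperature. Loading buffer with sarkosyl was added. Samples were run on 1% agarose at 6 V/cm for 2.5 h in TAE pH 8.5, stained with ethidium bromide and photographed under UV.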

A further assay deals with MDA-MB-231. Kind of assay: Antiproliferative activity against human MDA-MB-231 cells after 72 hrs by XTT assay. It counts as functional, cell-based. The conditions noted are these: MDA-MB-231, 72 h. A digest of the protocol:
(§1)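 Cells kept as monolayers in DMEM with 10% FBS, penicillin, streptomycin and amphotericin at 37°C, 5% CO2. Seeded at 5 x 10³ cells/well and exposed to compound for 72 h in medium with 10% FBS. XTT plus electron-coupling reagent added, 4 h at 37°C, absorbance read at 492 nm. Percent of control growth uses mean absorbance (n = 3). The 50% value is taken from the linear portion of the curve.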
(Tetrazolium assays rely on reduction of a dye to a coloured formazan, in cell work by metabolically active cells.)

Assay [1] is described as follows: Antiproliferative activity against human H1299 cells after 72 hrs by XTT assay. The conditions noted are these: NCI-H1299, 72 h. It counts as functional, cell-based. In short, it runs like this: as §1
Assay [2] is described as follows: Antiproliferative activity against human PC3 cells after 72 hrs by XTT assay. The conditions noted are these: PC-3, 72 h. The assay is classed as functional, cell-based. In short, it runs like this:
as §1

A short description of assay [3]: Antiproliferative activity against human HuH7 cells after 72 hrs by XTT assay. The assay is classed as functional, cell-based. The conditions noted are these: Huh-7, 72 h. In short, it runs like this: as §1
In assay [4] the test system is MRC5. Nature of the assay: Antiproliferative activity against human MRC5 cells after 72 hrs by XTT assay. It counts as cell-based. As to conditions: MRC5, 72 h. A digest of the protocol:
as §1

Assay [5] concerns MRC5. Kind of assay: Selectivity index, ratio of IC50 for human MRC5 cells to IC50 for human MDA-MB-231 cells. It counts as functional.
Assay [6] can be described thus: Selectivity index, ratio of IC50 for human MRC5 cells to IC50 for human H1299 cells. It counts as functional.
In assay [7] the test system is MRC5. Nature of the assay: Selectivity index, ratio of IC50 for human MRC5 cells to IC50 for human PC3 cells. It counts as functional.
A further assay concerns Huh-7. Kind of assay: Selectivity index, ratio of IC50 for human MRC5 cells to IC50 for human HuH7 cells. The assay is classed as functional.
Assay [8] has as its target T1, DNA topoisomerase 1 (Homo sapiens) (UniProt P11387).
T1 sequence (whole entry): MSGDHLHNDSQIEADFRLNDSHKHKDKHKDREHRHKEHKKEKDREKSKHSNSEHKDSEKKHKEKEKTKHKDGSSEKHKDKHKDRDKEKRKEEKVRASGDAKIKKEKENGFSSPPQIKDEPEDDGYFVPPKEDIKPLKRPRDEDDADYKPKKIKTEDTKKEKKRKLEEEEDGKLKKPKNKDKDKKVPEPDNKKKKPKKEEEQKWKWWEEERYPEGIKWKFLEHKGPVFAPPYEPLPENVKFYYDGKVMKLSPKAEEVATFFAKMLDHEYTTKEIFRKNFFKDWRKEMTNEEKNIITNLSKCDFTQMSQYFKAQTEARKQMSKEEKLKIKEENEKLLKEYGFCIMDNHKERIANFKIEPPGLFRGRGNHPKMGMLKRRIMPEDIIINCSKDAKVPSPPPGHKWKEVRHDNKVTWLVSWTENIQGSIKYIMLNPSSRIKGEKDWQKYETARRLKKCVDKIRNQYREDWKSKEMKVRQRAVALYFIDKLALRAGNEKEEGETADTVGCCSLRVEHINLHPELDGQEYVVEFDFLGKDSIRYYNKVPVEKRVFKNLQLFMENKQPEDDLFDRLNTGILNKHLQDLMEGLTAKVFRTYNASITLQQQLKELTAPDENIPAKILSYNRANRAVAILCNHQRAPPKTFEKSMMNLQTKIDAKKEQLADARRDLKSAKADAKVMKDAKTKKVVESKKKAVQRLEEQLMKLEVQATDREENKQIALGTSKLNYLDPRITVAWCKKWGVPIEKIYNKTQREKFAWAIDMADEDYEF
Nature of the assay: Inhibition of human DNA topoisomerase 1-mediated relaxation of supercoiled pBR322 DNA at 100 uM after 30 mins by ethidium bromide staining based agarose gel electrophoresis. In short, it runs like this:
(§2)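 Human topo I or topo II (2 units) was reacted with 0.2 μg supercoiled pBR322 in 20 μl Tris-HCl pH 7.5 containing KCl, DTT, EDTA, MgCl2 and BSA, with DMSO held at 0.5%, for 30 min at 37°C. The reaction was stopped with SDS. Samples were run on 1% agarose in Tris-acetate/EDTA at 1.5 V/cm for 2-3 h and stained with ethidium bromide. Relaxation was quantified by densitometry of the supercoiled band area.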

Assay [9] deals with T1, DNA topoisomerase 1 (Homo sapiens). Nature of the assay: Inhibition of human DNA topoisomerase 1-mediated relaxation of supercoiled pBR322 DNA at 10 uM after 30 mins by ethidium bromide staining based agarose gel electrophoresis. In short, it runs like this:
as §2

Assay [10] addresses DNA topoisomerase 2-alpha (Homo sapiens) (UniProt P11388). Kind of assay: Inhibition of human DNA topoisomerase 2-mediated relaxation of supercoiled pBR322 DNA at 100 uM after 30 mins by ethidium bromide staining based agarose gel electrophoresis. In short, it runs like this: as §2
Assay [11] shares this target. Nature of the assay: Inhibition of human DNA topoisomerase 2-mediated relaxation of supercoiled pBR322 DNA at 10 uM after 30 mins by ethidium bromide staining based agarose gel electrophoresis. In short, it runs like this:
as §2

Activity calls are given as the source filed them. The rule behind the calls is not given here.

DNA topoisomerase 2-alpha (Homo sapiens), sequence (P11388 whole entry): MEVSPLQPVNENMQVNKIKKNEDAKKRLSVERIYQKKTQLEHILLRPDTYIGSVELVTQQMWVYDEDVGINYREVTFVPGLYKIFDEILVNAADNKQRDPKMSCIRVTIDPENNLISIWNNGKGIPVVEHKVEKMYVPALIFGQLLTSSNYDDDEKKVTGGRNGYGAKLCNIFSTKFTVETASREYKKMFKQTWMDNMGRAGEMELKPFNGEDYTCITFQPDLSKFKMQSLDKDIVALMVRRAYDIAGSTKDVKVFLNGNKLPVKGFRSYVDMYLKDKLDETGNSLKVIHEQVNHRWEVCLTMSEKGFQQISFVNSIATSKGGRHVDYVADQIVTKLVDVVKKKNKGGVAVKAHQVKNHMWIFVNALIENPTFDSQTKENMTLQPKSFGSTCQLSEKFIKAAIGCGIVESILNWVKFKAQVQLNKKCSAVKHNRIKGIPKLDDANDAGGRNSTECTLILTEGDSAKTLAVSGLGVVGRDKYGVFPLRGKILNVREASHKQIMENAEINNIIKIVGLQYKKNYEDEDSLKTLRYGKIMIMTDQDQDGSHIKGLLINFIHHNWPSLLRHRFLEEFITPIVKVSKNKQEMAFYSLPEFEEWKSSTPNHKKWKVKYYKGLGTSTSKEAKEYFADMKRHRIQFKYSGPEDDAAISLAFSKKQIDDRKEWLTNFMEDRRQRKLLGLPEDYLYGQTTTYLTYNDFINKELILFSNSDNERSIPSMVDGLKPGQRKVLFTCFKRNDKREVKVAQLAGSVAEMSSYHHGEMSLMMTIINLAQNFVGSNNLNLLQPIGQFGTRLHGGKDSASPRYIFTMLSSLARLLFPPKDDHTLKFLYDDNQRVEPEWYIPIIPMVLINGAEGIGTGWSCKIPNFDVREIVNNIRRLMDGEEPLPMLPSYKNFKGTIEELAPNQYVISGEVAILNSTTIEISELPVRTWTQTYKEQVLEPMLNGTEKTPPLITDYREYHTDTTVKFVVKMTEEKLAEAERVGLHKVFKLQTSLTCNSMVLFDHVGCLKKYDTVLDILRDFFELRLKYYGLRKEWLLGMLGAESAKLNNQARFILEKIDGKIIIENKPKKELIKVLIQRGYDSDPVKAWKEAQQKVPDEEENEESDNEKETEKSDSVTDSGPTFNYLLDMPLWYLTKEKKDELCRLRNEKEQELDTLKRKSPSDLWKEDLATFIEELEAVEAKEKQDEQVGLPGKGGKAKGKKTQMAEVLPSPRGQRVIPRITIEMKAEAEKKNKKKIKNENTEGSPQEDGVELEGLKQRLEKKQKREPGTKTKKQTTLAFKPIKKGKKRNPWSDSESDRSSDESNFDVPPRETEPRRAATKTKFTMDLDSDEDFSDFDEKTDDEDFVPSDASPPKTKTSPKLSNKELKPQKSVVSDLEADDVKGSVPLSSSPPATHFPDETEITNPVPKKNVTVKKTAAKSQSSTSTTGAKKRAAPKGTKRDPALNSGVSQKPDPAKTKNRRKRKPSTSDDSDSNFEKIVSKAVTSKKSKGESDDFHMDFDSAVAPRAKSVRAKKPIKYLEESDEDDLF

Consider `Cc1cccc2nc3c(nc12)-c1ccccc1/C3=N\OCCCN(C)C.Cl`, for which the outcome in the assay on Escherichia coli was inactive. The 50% inhibitory concentration (IC50) (in general, the concentration at which inhibition is half-maximal) in the assay with MDA-MB-231 is 6.84 µM; in assay [1], 7.26 µM; in assay [2] it was 7.01 µM; in assay [3], 5.88 µM; in the assay on MRC5 [4], 7.86 µM. In addition, the “Ratio IC50” value in the assay on MRC5 [5] turned out to be 1.13; in assay [6] it was 1.08; with MRC5 [7] it was 1.12; with Huh-7 it was 1.34. Besides, the “topoisomerase 1 inhibition (active/inactive)” value in assay [8] is “Active”. For the same molecule, in assay [9], the inhibition entry is “Active”. Besides, the “inhibition call (active/not active)” value in [10] is “Active”. For the same molecule, in [11], the “topoisomerase 2 inhibition (active/not active)” value is “inactive”.
Take `CN(C)CCCO/N=C1\c2ccccc2-c2nc3c(CN4CCC(N5CCCCC5)CC4)cccc3nc21.Cl`: the result with Escherichia coli was inactive. Besides, the half-inhibitory concentration (IC50) was 0.99 µM with MDA-MB-231; 5.14 µM in assay [1]; 6.12 µM in assay [2]; 0.82 µM in assay [3]; 3.49 µM in the assay on MRC5 [4]. For the same molecule, the “Ratio IC50” value in the assay with MRC5 [5] was 3.53; in [6], 0.68; with MRC5 [7], 0.57; in the assay on Huh-7, 4.26. The “topoisomerase 1 inhibition (active/inactive)” value in [8] was “Active”. Besides, the inhibition result in [9] was “Active”. The “inhibition call (active/not active)” value in assay [10] is “Active”. In addition, in [11], the “topoisomerase 2 inhibition (active/not active)” value was “inactive”.
On to `CN(C)CCCNC(=O)c1cccc2nc3c(nc12)-c1ccccc1C3=O`, for which the outcome in the assay with Escherichia coli was inactive. For the same molecule, the IC50 in the assay on MDA-MB-231 worked out at 7.04 µM; in assay [1], 7.82 µM; in [2], 10.2 µM; in assay [3] it was 7.7 µM; with MRC5 [4], 9.07 µM. Further, the “Ratio IC50” value with MRC5 [5] is recorded as 1.29; in assay [6] it was 1.16; in the assay on MRC5 [7] it was 0.89; with Huh-7, 1.18. Further, the “topoisomerase 1 inhibition (active/inactive)” value in [8] was “Active”. Further, in assay [9], the inhibition result was “inactive”. Further, the “inhibition call (active/not active)” value in [10] is “Active”. Besides, the “topoisomerase 2 inhibition (active/not active)” value in [11] is “inactive”.
For `CN(C)CCCO/N=C/c1cccc2nc3c(nc12)-c1ccccc1/C3=N\OCCCN(C)C.Cl`, the result with Escherichia coli was inactive. In addition, the IC50 came out at 7.03 µM with MDA-MB-231; 5.1 µM in assay [1]; 6.27 µM in assay [2]; 7.19 µM in assay [3]; 6.56 µM with MRC5 [4]. In addition, the “Ratio IC50” value was 0.93 in the assay on MRC5 [5], 1.29 in assay [6], 1.05 in the assay with MRC5 [7] and 0.91 with Huh-7. The “topoisomerase 1 inhibition (active/inactive)” value in assay [8] is “Active”. Also, the inhibition result in [9] was “Active”. Further, in assay [10], the “inhibition call (active/not active)” value was “Active”. Besides, the “topoisomerase 2 inhibition (active/not active)” value in [11] is “Active”.
Consider `Cl.c1ccc2c(c1)/C(=N\OCCN1CCCC1)c1nc3ccccc3nc1-2`, for which, in the assay on Escherichia coli, the result was inactive. The IC50 in the assay with MDA-MB-231 turned out to be 4.92 µM; in assay [1], 7.03 µM; in assay [2], 8.51 µM; in [3] it was 6.46 µM; in the assay on MRC5 [4], 17.7 µM. For the same molecule, the “Ratio IC50” value in the assay on MRC5 [5] came out at 3.59; in assay [6], 2.51; in the assay with MRC5 [7] it was 2.07; in the assay on Huh-7, 2.73. In [8], the “topoisomerase 1 inhibition (active/inactive)” value was “Active”. The inhibition result in [9] was “Active”. The “inhibition call (active/not active)” value in [10] was “Active”. The “topoisomerase 2 inhibition (active/not active)” value in [11] was “inactive”.
